In PubChem BioAssay AID602225 (Southern Research Specialized Biocontainment Screening …, 2012):
Records with an inconclusive call do not appear. Activity calls are given as the source filed them.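 The calls were made as follows: active = viability below 80% at one or more tested concentrations, meaning the compound is toxic to the cells; inconclusive = replicate runs disagree on whether viability fell below 80%; inactive = viability of 80% or more at every dose.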

System: Vero E6 viability, CellTiter-Glo luminescence, 72 h
Assay: Vero E6 cell cytotoxicity, dose response, cytotoxicity control for PfM18AAP inhibitor project, set 2 (AID 602225)
Conditions: not given
Summary of the method: (§1)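 material = Vero E6 cells | compound = 10-point dose series in 2-fold dilution steps | timing = 72 h compound exposure at 37 °C, 5% CO2 | detection = CellTiter-Glo luminescence | evaluation = % viability and fitted CC50 | benchmarks = DMSO vehicle wells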

| SMILES | CC50 |
| --- | --- |
| COc1ccc(CCNc2c3ccccc3nc3ccccc23)cc1OC | 13.9 µM |
| COc1ccc(CCN(C)c2c3ccccc3nc3ccccc23)cc1OC | 27.8 µM |
| COc1ccc(CCNC(c2ccccc2)c2ccccc2)cc1OC | 32.6 µM |
| Oc1ccc(CCNc2c3ccccc3nc3ccccc23)cc1O | 30.9 µM |
| CCc1ccc(NC(=O)Cc2nc(-c3ccc(O)c(O)c3)cs2)cc1 | 28.7 µM |

System: not listed separately
Assay: as above
Conditions: Vero E6 viability, CellTiter-Glo luminescence, 72 h; at 50 µM (top of the series)
Summary of the method: as §1

| SMILES | viability |
| --- | --- |
| Oc1ccc(CCNc2ccnc3ccccc23)cc1O | 100% (inactive) |
| CN1CCN(c2nc(-c3ccc(O)c(O)c3)cs2)CC1 | 102% (inactive) |
| CN1CCN(CCc2ccc(O)c(O)c2)CC1 | 103% (inactive) |
| CN1CCN(CCCc2ccc(O)c(O)c2)CC1 | 93.4% (inactive) |
| COc1ccc(CCCN2CCN(C)CC2)cc1OC | 100% (inactive) |
| Oc1ccc(-c2csc(Nc3ncccn3)n2)cc1O | 90.7% (inactive) |
